Assay results from ChEMBL document CHEMBL1123247, “Nucleoside conjugates. 7. Synthesis and antitumor activity of 1-beta-D-arabinofuranosylcytosine conjugates of ether lipids” (J Med Chem, 1986).

Experiments:
[1] = test system: L1210; assay: Antitumor activity was determined against the ip implanted L1210 leukemia in mice by range in survival days at 200 mg/kg (treatment of 1qd schedule) dosage; Range is 14-23; type: functional, Mus musculus; settings: route intraperitoneal
Outline: (§1)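 DBA/2J mice, 23-28 g, in groups of 6, were inoculated ip with 1×10^6 L1210 cells on day 0. Dosing was ip starting 24 h later on the stated daily schedules. Conjugates were given as sonicated solutions and reference prodrugs as suspensions in 0.9% NaCl with 0.5% Tween-80. Mice were observed daily until death or 45 days. Median survival T/C was calculated from survivors per NCI protocols.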

[2] = test system: L1210; assay: Antitumor activity against the ic implanted L1210 lymphoid leukemia in mice expressed as optimal dose (1 qd treatment schedule) required to produce greatest increase in life span was determined; type: functional, Mus musculus
Outline: (§2)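 DBA/2J mice, groups of 6 (26-32 g), got 1 × 10^5 L1210 cells ic on day 0. Dosing was ip starting 24 h later, as a sonicated solution or suspension in 0.9% NaCl with 0.5% Tween-80, over a wide dose range. Mice were followed daily until death. Median survival T/C was taken from survivors per NCI protocols, and ILS = (T/C − 1) × 100. Active range means doses giving ILS ≥25%; optimal dose means greatest ILS.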

[3] = test system: L1210; assay: Antitumor activity against the ip implanted L1210 leukemia in mice expressed as optimal dose (1 qd treatment schedule) required to produce greatest increase in life span was determined; type: functional, Mus musculus
Outline: (§3)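 DBA/2J mice, groups of 6 (23-28 g), were inoculated ip with 1 × 10^6 L1210 cells on day 0. Dosing was ip from 24 h, in 0.9% NaCl with 0.5% Tween-80 (sonicated solution or suspension). Mice were observed daily until death or day 45. Median survival T/C followed NCI protocols, and ILS = (T/C − 1) × 100. Active range means doses giving ILS ≥25%; optimal dose means greatest ILS.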

[4] = test system: L1210; assay: Antitumor activity was determined against the ic implanted L1210 lymphoid leukemia in mice by range in survival days at 300 mg/kg (1 qd treatment schedule) dosage; Range is 14-18; type: functional, Mus musculus
[5] = test system: L1210; assay: Antitumor activity was determined against the ip implanted L1210 leukemia in mice by change in […] at 200 mg/kg (treatment of 1qd schedule) dosage; type: functional, Mus musculus; settings: route intraperitoneal
Outline: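 DBA/2J mice, 6 per group (wt 23-28 g), inoculated ip with 1×10^6 L1210 cells on day 0. Treatment was given ip in 0.9% NaCl with 0.5% Tween-80, starting 24 h later. Weight change was taken on day 8. Mice were observed daily until death or 45 days. Median survival T/C and %ILS = (T/C − 1) × 100 came from survivors per NCI protocols, and 45-day survivors were counted.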

[6] = test system: L1210; assay: Antitumor activity was determined against the ip implanted L1210 leukemia in mice by percent median survival rate (treated/control) at 200 mg/kg (treatment of 1qd schedule) dosage; 19.5/7.0; type: functional, Mus musculus; settings: route intraperitoneal; outline: as §1
[7] = test system: L1210; assay: Antitumor activity against ip implanted L1210 leukemia in mice expressed as active dose range (1 qd treatment schedule) required to produce increase in life span by >25% was determined; Range is 100-250; type: functional, Mus musculus; outline: as §3
[8] = test system: L1210; assay: Antitumor activity was determined against the ip implanted L1210 leukemia in mice by 45-day survivors in mice at 200 mg/kg (treatment of 1qd schedule) dosage; type: functional, Mus musculus; settings: route intraperitoneal
Outline: (§4)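 DBA/2J mice in groups of 6 (wt 23-28 g) were inoculated ip with 1×10^6 L1210 cells on day 0. Dosing was ip from 24 h, in 0.9% NaCl with 0.5% Tween-80 (conjugates sonicated), across a range of doses. Mice were observed daily until death or 45 days. Median T/C was computed from survivors per NCI protocols, and ILS = (T/C − 1)×100.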

[9] = test system: L1210; assay: Antitumor activity was determined against the ic implanted L1210 lymphoid leukemia in mice by percent increase in life span at 300 mg/kg (1 qd treatment schedule) dosage; type: functional, Mus musculus; outline: as §2
[10] = test system: L1210; assay: Antitumor activity was determined against the ip implanted L1210 leukemia in mice by percent increase in life span at 200 mg/kg (treatment of 1qd schedule) dosage; type: functional, Mus musculus; settings: route intraperitoneal; outline: as §4
[11] = test system: P388; assay: Antitumor activity was determined against the ip implanted P388 leukemia in mice by percent median survival rate (treated/control) at 200 mg/kg (1 qd treatment schedule) dosage; >45.0/12.0; type: functional, Mus musculus; settings: route intraperitoneal
[12] = test system: P388; assay: Antitumor activity was determined against the ip implanted P388 leukemia in mice by 45-day survivors in mice at 200 mg/kg (1 qd treatment schedule) dosage; type: functional, Mus musculus; settings: route intraperitoneal
Outline: (§5)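 DBA/2J mice, 23-33 g, in groups of 6, were inoculated ip with 1×10^6 P388 cells on day 0. Dosing was ip from 24 h on the stated schedules, in 0.9% NaCl with 0.5% Tween-80 (sonicated solution or suspension). Survival was followed daily until death or 45 days. Median T/C was calculated from survivors per NCI protocols, with ILS = (T/C − 1) × 100.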

[13] = test system: P388; assay: Antitumor activity against ip implanted P388 leukemia in mice expressed as active dose range (1 qd treatment schedule) required to produce increase in life span by >25% was determined; Range is 200-300; type: functional, Mus musculus
Outline: (§6)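 P388 leukemia: 1 × 10^6 cells were given ip on day 0 to DBA/2J mice, groups of 6 (23-33 g). Treatment was ip from 24 h after inoculation, vehicle 0.9% NaCl with 0.5% Tween-80. Mice were observed daily until death or 45 days. Median survival T/C was calculated from survivors per NCI protocols, and ILS = (T/C − 1) × 100. Active range means doses giving ILS ≥25%; optimal dose means greatest ILS.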

[14] = test system: P388; assay: Antitumor activity was determined against the ip implanted P388 leukemia in mice by change in […] at 200 mg/kg (1 qd treatment schedule) dosage; type: functional, Mus musculus; settings: route intraperitoneal
Outline: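 P388 leukemia, 1×10^6 cells implanted ip on day 0 into DBA/2J mice, groups of 6 (wt 23-33 g). Dosing ip started 24 h post-inoculation, vehicle 0.9% NaCl containing 0.5% Tween-80. Animals were observed daily until death or 45 days. Outputs were weight change, median survival T/C from survivors per NCI protocols, and %ILS = (T/C − 1) × 100.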

[15] = test system: P388; assay: Antitumor activity was determined against the ip implanted P388 leukemia in mice by range in survival days at 200 mg/kg (1 qd treatment schedule) dosage; Range is 24->45; type: functional, Mus musculus; settings: route intraperitoneal
[16] = test system: P388; assay: Antitumor activity was determined against the ip implanted P388 leukemia in mice by percent increase in life span at 200 mg/kg (1 qd treatment schedule) dosage; type: functional, Mus musculus; settings: route intraperitoneal; outline: as §5
[17] = test system: P388; assay: Antitumor activity against the ip implanted P388 leukemia in mice expressed as optimal dose (1 qd treatment schedule) required to produce greatest increase in life span was determined; type: functional, Mus musculus; outline: as §6
[18] = test system: L1210; assay: Antitumor activity was determined against the ic implanted L1210 lymphoid leukemia in mice by change in body weight at 300 mg/kg (1 qd treatment schedule) dosage
[19] = test system: L1210; assay: Antitumor activity was determined against the ic implanted L1210 lymphoid leukemia in mice by median survival time at 300 mg/kg (1 qd treatment schedule) dosage; 14.5/7.0

## CCCCCCCCCCCCCCCC(=O)Nc1ccn([C@@H]2O[C@H](CO)[C@@H](O)[C@@H]2O)c(=O)n1
[1]
  Range: 14
[2]
  Optimal dose: 300 mg
[3]
  Optimal dose: 200 mg/kg/day
[4]
  Range: 14
[5]
  Weight change: -0.5 g mouse-1
[6]
  median survival time: 19.5 days
[7]
  Active dose range: 100 mg/kg/day
[8]
  Survivors: 0
[9]
  ILS: 107
[10]
  ILS: 179
[11]
  T/C: >45%
[12]
  Survivors: 5
[13]
  Active dose range: 200 mg/kg/day
[14]
  Weight change: 0.75 g mouse-1
[15]
  Range: 24
[16]
  ILS: >275
[17]
  Optimal dose: 200 mg
[18]
  Weight change: -2.04 g mouse-1
[19]
  median survival time: 14.5 days
